For series [1], the system named is Plasmodium falciparum. Put plainly: Antimalarial activity against chloroquine-resistant Plasmodium falciparum FcB1R after 24 hrs by semiautomated micro dilution assay. The class given is functional, organism-based. In a few lines:
(§1)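 Asynchronous P. falciparum cultures on human erythrocytes (0.5% parasitaemia, 1% final haematocrit) were exposed to serially diluted drug for 24 h at 37 °C. [³H]hypoxanthine was then added for a further 24 h. Cells were freeze-thawed, harvested onto glass-fibre filters and scintillation-counted against a drug-free control on the same plate. IC50 was read from concentration-response curves (mean ± SD, independent experiments). DMSO was ≤0.1%.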

Series [2] deals with Plasmodium falciparum. Put plainly: Antimalarial activity against chloroquine-resistant Plasmodium falciparum K1 after 24 hrs by semiautomated micro dilution assay. The class given is functional, organism-based. The conditions noted are these: K1, 24 h. In short, it runs like this: as §1
The nature of series [3]: Selectivity index, ratio of CC50 for human MRC5 cells to IC50 for Plasmodium falciparum K1. The class given is functional. In short, it runs like this:
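Ratio of MRC-5 CC50 to P. falciparum K1 IC50. CC50: 7-day MTT assay at 540 nm, from two experiments. IC50: asynchronous cultures (0.5% parasitaemia, 1% haematocrit) exposed to drug for 24 h at 37 °C, then [³H]hypoxanthine added for a further 24 h. Incorporation compared with drug-free controls; mean of independent experiments.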

The nature of series [4]: Cytotoxicity against human […] cells after 7 days by MTT assay. The format is cell-based. In a few lines: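 MRC-5 human embryonic lung cells seeded at 5000 per well. After 24 h, cells were washed and given two-fold drug dilutions (32 to 1.6) in RPMI + 5% FCS, with final DMSO below 0.5%. Incubated 7 days at 37 °C in 5% CO₂. MTT read-out as % reduction of 540 nm absorbance versus untreated cultures. CC50 from two experiments.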
(Formazan colour is commonly taken as a measure of viable cells.)

Series [5] relates to Plasmodium falciparum. Put plainly: Antimalarial activity against chloroquine-sensitive Plasmodium falciparum Thai after 24 hrs by semiautomated micro dilution assay.
Series [6] in a line: Inhibition of haem polymerization after 24 hrs. The class given is functional. In a few lines: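 Lipid-induced β-hematin formation: hemin in 25 mM NaOH mixed with a 1-monooleoylglycerol suspension in 90 mM sodium acetate, pH 5. Drug added from DMSO stock; controls received equal DMSO. Incubated 24 h at 37 °C, in duplicate. Samples centrifuged at 4 °C, and the pellet washed repeatedly with 10 mM sodium phosphate pH 7.4 containing 2.5% SDS.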

Series [7] concerns Plasmodium berghei. Put plainly: Antimalarial activity as reduced parasitaemia in Plasmodium berghei ANKA 65 infected Swiss CD1 mice (Mus musculus) at 20 mg/kg initial oral followed by intraperitoneal dose after 4 days. The format is functional. On the set-up: scale not given: the % may be the effect or the level left.
Series [8] concerns Plasmodium berghei. Put plainly: Antimalarial activity as reduced parasitaemia in Plasmodium berghei ANKA 65 infected Swiss CD1 mice (Mus musculus) at 40 mg/kg initial oral followed by intraperitoneal dose after 4 days. The format is functional. On the set-up: scale not given: the % may be the effect or the level left. In a few lines:
(§2)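 P. berghei ANKA 65 in 4-week-old female Swiss CD-1 mice (20–25 g), infected ip with about 10⁷ parasitized erythrocytes from a donor. Treatment at 40 mg/kg in 100% DMSO: first dose oral at infection, then ip on the following four days. Three mice per group, with three DMSO-dosed infected controls. Parasite reduction read on day 4; survival compared with untreated controls.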

For series [9], the system named is Plasmodium berghei. Put plainly: Antimalarial activity as increased MST in Plasmodium berghei ANKA 65 infected Swiss CD1 mice (Mus musculus) at 20 mg/kg initial oral followed by intraperitoneal dose after 4 days. The class given is functional.
Series [10] has as its system Plasmodium berghei. Put plainly: Antimalarial activity as increased MST in Plasmodium berghei ANKA 65 infected Swiss CD1 mice (Mus musculus) at 40 mg/kg initial oral followed by intraperitoneal dose after 4 days. The format is functional, organism-based. On the set-up: dose 40 mg/kg. In short, it runs like this:
as §2

For series [11], the system named is Plasmodium berghei. Put plainly: Antimalarial activity in Plasmodium berghei ANKA 65 infected Swiss CD1 mice (Mus musculus) as reduced parasitaemia at 10 mg/kg initial oral dose and further intraperitoneal dose after 4 days. The format is functional. Details: scale not given: the % may be the effect or the level left.
In series [12] the test system is Plasmodium berghei. Put plainly: Antimalarial activity as increased MST in Plasmodium berghei ANKA 65 infected Swiss CD1 at 10 mg/kg initial oral followed by intraperitoneal dose after 4 days. The class given is functional, organism-based. On the set-up: dose 10 mg/kg.

Consider 9 compounds from ChEMBL document CHEMBL1149757, “Synthesis and antimalarial activity of new analogues of amodiaquine” (Eur J Med Chem, 2008).

Calls of active or inactive are those of the source. The rule behind the calls is not given here.

For `CCN(CC)Cc1cc(NCCN2CCCCC2)cc(Nc2ccnc3cc(Cl)ccc23)c1`, the IC50 (as a rule, the concentration at which inhibition is half-maximal) in the series with Plasmodium falciparum [1] was 19.1 nM; with Plasmodium falciparum [2], 26.5 nM; with Plasmodium falciparum [5], 15.6 nM. Moreover, the “Ratio CC50/IC50” value in series [3] was 152. For the same compound, in series [4], the cytotoxic concentration (CC50) (usually the concentration giving 50% cytotoxicity) at 168 h came to 4000 nM.
Regarding `CCN(CC)Cc1cc(N)cc(Nc2ccnc3cc(Cl)ccc23)c1`, the IC50 in the series on Plasmodium falciparum [1] is 18.1 nM; in the series with Plasmodium falciparum [2], 32.3 nM; in [6], 153000 nM; with Plasmodium falciparum [5], 16.3 nM. In addition, the Ratio CC50/IC50 in series [3] is 774. Besides, the cytotoxic concentration (CC50) at 168 h in series [4] was greater than 25000 nM. Besides, the Activity came to 96% in the series with Plasmodium berghei [7], 100% in the series with Plasmodium berghei [8] and 63% with Plasmodium berghei [9]. The result in the series with Plasmodium berghei [10] was Active.
As to `CCN(CC)Cc1cccc(Nc2ccnc3cc(Cl)ccc23)c1`, the figures for the 50% inhibitory concentration (IC50) in the series on Plasmodium falciparum [1], in the series on Plasmodium falciparum [2] and with Plasmodium falciparum [5] were 15.8 nM, 17.1 nM and 13.2 nM, respectively. In addition, the “Ratio CC50/IC50” value in series [3] came to 731. Also, the cytotoxic concentration (CC50) at 168 h in [4] stood at 12500 nM.
With `CCN(CC)Cc1cc(Nc2ccnc3cc(Cl)ccc23)ccc1O.Cl`, the “Ratio CC50/IC50” value in series [3] is recorded as 1276. Besides, the CC50 at 168 h in series [4] was 12000 nM. Also, in series [6], inhibition was half-maximal at 48000 nM (IC50). In addition, in the series on Plasmodium berghei [11], the Activity was found to be 100%. Also, the outcome with Plasmodium berghei [12] was Active.
As for `CCN(CC)Cc1cc(O)cc(Nc2ccnc3cc(Cl)ccc23)c1`, the IC50 was 35.2 nM in the series with Plasmodium falciparum [1], 42.8 nM in the series with Plasmodium falciparum [2] and 25.3 nM with Plasmodium falciparum [5]. For the same compound, in series [3], the “Ratio CC50/IC50” value is on record as greater than 584. Also, in [4], the CC50 at 168 h was greater than 25000 nM.
Take `CCN(CC)Cc1ccc(O)c(Nc2ccnc3cc(Cl)ccc23)c1`: the IC50 was found to be 32.6 nM in the series with Plasmodium falciparum [2] and 15.2 nM with Plasmodium falciparum [5]. Also, in [3], the “Ratio CC50/IC50” value was determined as 583. The same compound came in with a 50% cytotoxic concentration (CC50) at 168 h in series [4] of 19000 nM.
For `CCN(CC)CCCC(C)Nc1ccnc2cc(Cl)ccc12` (stereo not drawn) [CHLOROQUINE], the half-maximal cytotoxic concentration (CC50) at 168 h in [4] is greater than 32000 nM. This compound yielded an IC50 in series [6] of 70000 nM. In addition, the Activity in the series on Plasmodium berghei [11] turned out to be 100%. The result in the series on Plasmodium berghei [12] was Active.
Turning to `CCN(CC)Cc1cccc(Nc2ccnc3cc(Cl)ccc23)c1O`, the half-inhibitory concentration (IC50) stood at 95.2 nM with Plasmodium falciparum [1], 262 nM in the series on Plasmodium falciparum [2] and 104 nM in the series on Plasmodium falciparum [5]. Further, the “Ratio CC50/IC50” value in series [3] is recorded as greater than 95. The CC50 at 168 h in series [4] was greater than 25000 nM.
In the same order, the values of `CCN(CC)Cc1ccc(Nc2ccnc3cc(Cl)ccc23)cc1O` [ISOQUINE] are 5.4 nM, 7.3 nM, 4.3 nM, 1096 and 8000 nM.
